Measured values collected from several papers.
Lines come from different studies, so protocols differ.
HTR1E: 5-hydroxytryptamine receptor 1E (HTR1E, Homo sapiens, UniProt P28566)
AVPR2: Vasopressin V2 receptor (AVPR2, Homo sapiens, UniProt P30518)

| SMILES | target | read-out | action | method | EC50 |
| --- | --- | --- | --- | --- | --- |
| COc1ccccc1N1CCN(CCCCN2C(=O)c3ccccc3C2=O)CC1 | HTR1E | G protein activation | agonist | BRET | 2.17 µM |
| CC(C)=CCn1cnc(=N)c2[nH]cnc21 | G-protein coupled receptor 84 (GPR84, Homo sapiens, UniProt Q9NQS5) | cAMP | agonist | luciferase | 32 µM |
| CC1=NN(/C(=N\c2ccccc2F)Nc2nnc(C)s2)C(c2ccc(C)cc2)S1 (stereo not drawn) | AVPR2 | cAMP | positive allosteric modulator | – | 41.4 µM |
| CN(C)CCOC1=Cc2ccccc2Sc2ccc(Cl)cc21 | HTR1E | G protein activation | agonist | BRET | 0.622 µM |
| CC1=NN(/C(=N/c2nnc(C)s2)Nc2ccc(C)c(C)c2)C(c2ccc(F)c(C(F)(F)F)c2)S1 (stereo not drawn) | AVPR2 | cAMP | positive allosteric modulator | – | > 50 µM |
| CN(C)c1ncnc2c1ncn2[C@@H]1O[C@H](CO)[C@@H](O)[C@H]1O | Adenosine receptor A3 (ADORA3, Homo sapiens, UniProt P0DMS8, I253Q) | G protein activation | agonist | – | 46 µM |
| CN1CCN2c3ncccc3Cc3ccccc3C2C1 (stereo not drawn) | HTR1E | G protein activation | agonist | BRET | 0.755 µM |
| CCCc1ccc(/N=C(/Nc2nnc(C)s2)N2N=C(C)SC2c2ccc(C)cc2)cc1 (stereo not drawn) | AVPR2 | cAMP | positive allosteric modulator | – | 3.9 µM |
| CC(C)=CCNc1ncnc2c1ncn2[C@@H]1O[C@H](CO)[C@@H](O)[C@H]1O | Adenosine receptor A3 (ADORA3, Homo sapiens, UniProt P0DMS8, V169L) | G protein activation | agonist | – | 1.2 µM |
